The source made the active and inactive calls. No cut-off for these calls is given here.
Columns and labels:
[1] = system: 786-0; test: cells; assay type: functional; conditions: Homo sapiens, 786-0, 72 h
[2] = system: UO-31; test: cells; assay type: functional; conditions: Homo sapiens, UO-31, 72 h
[3] = system: MDA-MB-231; test: cells; assay type: functional; conditions: Homo sapiens, MDA-MB-231, 72 h
[4] = system: K562; test: cells; assay type: functional; conditions: Homo sapiens, K562, 72 h
[5] = in vitro; conditions: human, MCF10A cells
[6] = Lipophilicity, log D of the compound in pH 7.4 PBS buffer; assay type: physicochemical
[7] = cells; assay type: functional; conditions: Homo sapiens, NCI/ADR-RES, 72 h
[8] = system: SF-295; test: cells; assay type: functional; conditions: Homo sapiens, SF-295, 72 h
[9] = system: U-251; test: cells; assay type: functional; conditions: Homo sapiens, U-251, 72 h
[10] = molecular target: T1, Histone deacetylase (Homo sapiens) (UniProt Q13547+O15379+Q9UBN7+Q92769+Q9UQL6+Q8WUI4+Q9BY41+Q96DB2+P56524+Q9UKV0+Q969S8); test: Inhibition of HDAC in human MDA-MB-231 cells assessed as stimulation of histone H3 acetylation at 0.5 uM by Western blot; assay type: cell-based; conditions: TDE = time-dependent effect
In short: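 Time course in MDA-MB-231 cells at 0.5 μM, sampled from 3 h up to 24 h. Lysed in RIPA (pH 7.5, protease and phosphatase inhibitors) at 4 °C, then 60 μg protein run on SDS-PAGE. Western blot with anti-acetyl-histone H3 and ECL detection.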

[11] = system: SK-MEL-5; test: cells; assay type: functional; conditions: Homo sapiens, SK-MEL-5, 72 h
[12] = Half life in mouse plasma; assay type: ADME, cell-free
[13] = system: PC-3; test: cells; assay type: functional; conditions: Homo sapiens, PC-3, 72 h
[14] = Apparent permeability from basolateral to apical side in human Caco2 cells at 10 uM; assay type: ADME, cell-based; conditions: Caco-2
In short: (§1)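 Caco-2 monolayers, test compound at 10 μM. Apparent permeability measured in both directions, apical to basolateral and basolateral to apical. Efflux ratio = P_app B to A / P_app A to B. Run by a contract lab following published methods. Mean of three independent triplicate experiments.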

[15] = system: UACC-62; test: Growth inhibition of human UACC62 cells after 72 hrs by MTS assay; assay type: functional; conditions: UACC-62, 72 h
[16] = system: M14; test: cells; assay type: functional; conditions: Homo sapiens, M14, 72 h
[17] = Apparent permeability from apical to basolateral side in human Caco2 cells at 10 uM; assay type: ADME, cell-based; conditions: Caco-2
In short: as §1

[18] = system: ACHN; test: cells; assay type: functional; conditions: Homo sapiens, 72 h
[19] = system: T47D; test: cells; assay type: functional; conditions: Homo sapiens, 72 h
[20] = system: KM12; test: cells; assay type: functional; conditions: Homo sapiens, KM12, 72 h
[21] = system: A498; test: cells; assay type: functional; conditions: Homo sapiens, A498, 72 h
[22] = system: SN12C; test: cells; assay type: functional; conditions: Homo sapiens, 72 h
[23] = system: CCRF-CEM; test: Growth inhibition of human CCRF-CEM cells after 72 hrs by MTS assay; assay type: functional
[24] = system: TK-10; test: cells; assay type: functional; conditions: Homo sapiens, TK-10, 72 h
[25] = Efflux ratio, ratio of apparent permeability from basolateral to apical side over apparent permeability from apical to basolateral side in human Caco2 cells at 10 uM; assay type: ADME, cell-based; conditions: Caco-2
In short: as §1

[26] = cells; assay type: functional; conditions: Homo sapiens, Hs-578T, 72 h
[27] = molecular target: T1, Histone deacetylase (Homo sapiens); test: Inhibition of HDAC in human MDA-MB-231 cells assessed as stimulation of histone H3 acetylation at 0.1 uM incubated for 24 hrs by Western blot; assay type: cell-based
In short: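 MDA-MB-231 cells in 35-mm dishes, dosed 24 h at graded concentrations, then trypsinized and PBS-washed. Lysed in RIPA (50 mM Tris-HCl pH 7.5, protease and phosphatase inhibitors) for 30 min at 4 °C, then cleared at 12,000g. Lysate, 60 μg protein by BCA, run on SDS-PAGE and PVDF. Blotted with anti-acetyl-histone H3 and HRP anti-rabbit, read by ECL.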

[28] = Half life in mouse liver microsomes; assay type: ADME, Microsome
[29] = system: NCI-H226; test: cells; assay type: functional; conditions: Homo sapiens, NCI-H226, 72 h
[30] = system: LOX IMVI; test: cells; assay type: functional; conditions: Homo sapiens, 72 h
[31] = system: COLO 205; test: Growth inhibition of human COLO205 cells after 72 hrs by MTS assay; assay type: functional; conditions: COLO 205, 72 h
[32] = system: OVCAR-8; test: cells; assay type: functional; conditions: Homo sapiens, OVCAR-8, 72 h
[33] = system: MOLT-4; test: Growth inhibition of human MOLT4 cells after 72 hrs by MTS assay; assay type: functional; conditions: MOLT-4, 72 h
[34] = system: DU-145; test: cells; assay type: functional; conditions: Homo sapiens, DU-145, 72 h
[35] = system: SR; test: Growth inhibition of human SR cells after 72 hrs by MTS assay; assay type: functional
[36] = system: OVCAR-3; test: cells; assay type: functional; conditions: Homo sapiens, OVCAR-3, 72 h
[37] = system: HCT-15; test: cells; assay type: functional; conditions: Homo sapiens, HCT-15, 72 h
[38] = system: SK-MEL-2; test: cells; assay type: functional; conditions: Homo sapiens, SK-MEL-2, 72 h
[39] = system: NCI-H322M; test: Growth inhibition of human NCI-H322M cells after 72 hrs by MTS assay; assay type: functional
[40] = system: NCI-H460; test: Growth inhibition of human NCI-H460 cells after 72 hrs by MTS assay; assay type: functional; conditions: NCI-H460, 72 h
[41] = system: HL-60(TB); test: cells; assay type: functional; conditions: Homo sapiens, HL-60, 72 h
[42] = system: SNB-75; test: Growth inhibition of human SNB75 cells after 72 hrs by MTS assay; assay type: functional; conditions: SNB-75, 72 h
[43] = system: SF-539; test: cells; assay type: functional; conditions: Homo sapiens, SF-539, 72 h
[44] = molecular target: Histone deacetylase; test: Inhibition of HDAC in human HeLa cell nuclear extracts using Ac-Arg-Gly-Lys(Ac)-AMC substrate by fluorimetry; assay type: protein assay
[45] = Half life in artificial gastric fluid; assay type: physicochemical
[46] = system: OVCAR-5; test: Growth inhibition of human OVCAR5 cells after 72 hrs by MTS assay; assay type: functional; conditions: OVCAR-5, 72 h

Question: What does the source list for `CC(C)[C@@H](c1nc2ccccc2o1)n1cc(/C=C/C(=O)NO)nn1`?
Answer: GI50 [1]: 170 nM; GI50 [2]: 60 nM; GI50 [3]: 520 nM; GI50 [4]: 88 nM; GI50 at 48 h [5]: 1600 nM; logD [6]: 2; GI50 [7]: 27 nM; GI50 [8]: 120 nM; GI50 [9]: 180 nM; inhibition [10]: tde; GI50 [11]: 100 nM; half-life [12]: 32 h; GI50 [13]: 120 nM; Papp B→A at 10 µM [14]: 7.61 ×10⁻⁶ cm/s; GI50 [15]: 140 nM; GI50 [16]: 180 nM; Papp A→B at 10 µM [17]: 6.61 ×10⁻⁶ cm/s; GI50 [18]: 210 nM; GI50 [19]: 51 nM; GI50 [20]: 230 nM; GI50 [21]: 180 nM; GI50 [22]: 360 nM; GI50 [23]: 110 nM; GI50 [24]: 44 nM; efflux ratio at 10 µM [25]: 1.15; GI50 [26]: 580 nM; inhibition [27]: Active; half-life [28]: 3.25 h; GI50 [29]: 540 nM; GI50 [30]: 44 nM; GI50 [31]: 140 nM; GI50 [32]: 84 nM; GI50 [33]: 72 nM; GI50 [34]: 160 nM; GI50 [35]: 90 nM; GI50 [36]: 220 nM; GI50 [37]: 470 nM; GI50 [38]: 87 nM; GI50 [39]: 140 nM; GI50 [40]: 150 nM; GI50 [41]: 190 nM; GI50 [42]: 250 nM; GI50 [43]: 240 nM; IC50 [44]: 7 nM; half-life [45]: 9.4 h; GI50 [46]: 140 nM
